Columns and labels:
Conditions in all cases: Chlorocebus aethiops
COS-1 [1] = test: Compound tested for inhibition of HIV Tat-regulated Transactivation in COS cells at a concentration of 60 uM.; assay type: functional
How it was run: (§1)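 COS cells in IMDM with 10% FBS, penicillin, streptomycin and Fungizone, 37 °C, 5% CO2, seeded in triplicate at ca. 1.5×10^5 cells/well and grown 24 h to 50% confluence. Calcium phosphate cotransfection with CMV-driven tat plasmid (0.20 µg/well) and HIV LTR-SEAP plasmid (0.40 µg/well) for 18 h. Compound then added in medium with 0.30% DMSO final, for 48 h.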

COS-1 [2] = test: Compound tested for inhibition of HIV Tat-regulated Transactivation in COS cells at a concentration of 20 uM.; assay type: functional; how it was run: as §1
COS-1 [3] = test: Inhibitory activity against HIV Tat-regulated Transactivation in COS cells.; assay type: functional, cell-based; how it was run: as §1
COS-1 [4] = test: Compound tested for inhibition of HIV Tat-regulated Transactivation in COS cells at a concentration of 1 uM.; assay type: functional; how it was run: as §1
COS-1 [5] = test: Compound tested for inhibition of HIV Tat-regulated Transactivation in COS cells at a concentration of 100 uM.; assay type: functional; how it was run: as §1
COS-1 [6] = test: Compound tested for inhibition of HIV Tat-regulated Transactivation in COS cells at a concentration of 30 uM.; assay type: functional; how it was run: as §1
COS-1 [7] = test: Compound tested for inhibition of HIV Tat-regulated Transactivation in COS cells at a concentration of 3 uM.; assay type: functional; how it was run: as §1
COS-1 [8] = test: Compound tested for inhibition of HIV Tat-regulated Transactivation in COS cells at a concentration of 10 uM.; assay type: functional; how it was run: as §1

| Structure (SMILES) | inhibition at 60 µM (COS-1 [1]) | inhibition at 20 µM (COS-1 [2]) | IC50 (COS-1 [3]) | inhibition at 1 µM (COS-1 [4]) | inhibition at 100 µM (COS-1 [5]) | inhibition at 30 µM (COS-1 [6]) | inhibition at 3 µM (COS-1 [7]) | inhibition at 10 µM (COS-1 [8]) |
| --- | --- | --- | --- | --- | --- | --- | --- | --- |
| COc1ccc(C[C@@H](C)[C@@H](C)Cc2ccc(O)c(O)c2)cc1O | 73.7% | 27.5% | 30.8 µM | 5% | 91.3% | 52% | 2.3% | 5% |
| COc1ccc(C[C@H](C)[C@H](C)Cc2ccc(OC)c(OC)c2)cc1O (racemic) | 78.3% | 52% | 14.3 µM | 16.5% | 88.3% | 66% | 27% | 41.7% |
| COc1cc(C[C@@H](C)[C@@H](C)Cc2ccc(O)c(O)c2)ccc1O (racemic) | 83.3% | 38.5% | 25 µM | 9% | 92.3% | 56.3% | 7.3% | 20.7% |
| COc1cc(C[C@H](C)[C@H](C)Cc2ccc(OC)c(OC)c2)ccc1O (racemic) | 76.3% | 50.5% | 13.7 µM | 14.5% | 87.7% | 65% | 26.7% | 45% |
| COc1ccc(C[C@@H](C)[C@@H](C)Cc2ccc(O)c(O)c2)cc1OC (racemic) | 87.7% | 59% | 16.5 µM | 12.5% | 96% | 69.3% | 14.3% | 20% |
| COc1ccc(C[C@@H](C)[C@@H](C)Cc2ccc(OC)c(O)c2)cc1O [DIMETHYLNORDIHYDROGUARIERATE ACID] | 70% | 38% | 29.9 µM | 9.5% | 85.7% | 52% | 8.7% | 19% |
| COc1cc(C[C@@H](C)[C@@H](C)Cc2ccc(O)c(OC)c2)ccc1O [MESODIHYDROGUAIARETIC ACID] | 63.7% | 30.5% | 39 µM | 5.5% | 73.7% | 43% | 10.3% | 22.3% |
| COc1ccc(C[C@@H](C)[C@@H](C)Cc2ccc(OC)c(OC)c2)cc1OC [TERAMEPROCOL] | 78.7% | 61% | 11.1 µM | 18.5% | 90.3% | 70% | 25.3% | 45% |
